Measurements collected from several papers.
Compare with care: the assays were run in different laboratories.
Target: Tyrosine-protein kinase BTK (BTK, Homo sapiens, UniProt Q06187)

`O=C(Nc1c[nH]nc1C(=O)NC1CCNCC1)c1cc(F)cc(F)c1` has a remaining binding of 100% (binding; competition with immobilised ligand; 1 µM).
The remaining binding of `CN(CCCC(F)(F)F)c1nccc(-c2cnn3ncccc23)n1` is reported as 100% (binding; 1 µM).
With `O=C(NCCCN1CCOCC1)c1ccc(Nc2ncc(Cl)c(-c3ccc(Cl)s3)n2)cc1` the remaining binding was 100% (binding; competition with immobilised ligand; 1 µM).
For `O=C(Nc1cccnn1)N1CCC(=Cc2cccc(Oc3ccc(C(F)(F)F)cn3)c2)CC1`, the remaining binding was 100% (cell-free assay; competition with immobilised ligand; 1 µM).
`COc1cnc(Nc2cccc(S(N)(=O)=O)c2)nc1N1CCN(c2ccccc2)C(=O)C1` has a remaining binding of 81% (binding; competition with immobilised ligand; 1 µM).
The remaining binding of `O=C(NCCCN1CCOCC1)c1ccc(Nc2nccc(-c3cc4ccccc4s3)n2)cc1` is reported as 77% (binding; competition with immobilised ligand; 1 µM).
For `O=C1CCc2cc(Nc3cc(OC4CCOCC4)c([N+](=O)[O-])cc3Cl)ccc2N1`, the remaining binding was 100% (cell-free assay; competition with immobilised ligand; 1 µM).
The remaining binding of `Cc1cnn2ncc(-c3ccnc(N(C)C)n3)c2c1` is reported as 91% (binding; 1 µM).
The remaining binding of `Cc1ccc(-n2nc(C(C)(C)C)cc2NC(=O)Nc2ccc(-n3c(N)c(C(N)=O)c4nc5ccccc5nc43)cc2)cc1` is reported as 0.95% (cell-free assay; competition with immobilised ligand; 1 µM).
With `COc1cnc(Nc2cccc(S(N)(=O)=O)c2)nc1N1CCN(c2ccccc2)CC1` the remaining binding was 80% (binding; competition with immobilised ligand; 1 µM).
`O=C(N1CCS(=O)(=O)CC1)N1C[C@H](c2ccc(OC(F)(F)F)cc2)C[C@H](c2nc(C3CC3)no2)C1` gave a remaining binding of 100% (cell-free assay; competition with immobilised ligand; 1 µM).
The remaining binding of `Nc1ncc2c(n1)-c1c([nH]c3ccc(C#CC4CC4)cc13)CCCC2` is reported as 61% (binding; competition with immobilised ligand; 1 µM).
With `CN(C)c1nccc(-c2cnc3ncccn23)n1` the remaining binding was 68% (binding; 1 µM).
`Nc1c(C(=O)NCc2ccc(C(=O)NCCCC3CCCCC3)cc2)cnn1-c1ccccc1` has a remaining binding of 100% (cell-free assay; competition with immobilised ligand; 0.1 µM).
The remaining binding of `F[C@@H]1CCN(c2nccc(-c3cnn4ncccc34)n2)C1` is reported as 100% (binding; 1 µM).
`c1cncc(-c2cccc(Nc3nccc(NC4CCCCC4)n3)c2)c1` gave a remaining binding of 36% (binding; competition with immobilised ligand; 10 µM).
The remaining binding of `O=C(O)[C@@H]1[C@@H](Cn2nnc3ccccc3c2=O)CC[C@H]1C(=O)c1ccc(OCCC2CCOCC2)cc1` is reported as 100% (cell-free assay; competition with immobilised ligand; 1 µM).
The remaining binding of `CN(c1nccc(-c2cnn3ncccc23)n1)C1CC1` is reported as 100% (binding; 1 µM).
The remaining binding of `CCS(=O)(=O)c1cc2cc(C[C@](O)(CC(C)(C)c3ccc(F)cc3C(N)=O)C(F)(F)F)[nH]c2cn1` is reported as 100% (cell-free assay; competition with immobilised ligand; 1 µM).
`N[C@@H]1CCN(c2nccc(-c3cnn4ncccc34)n2)C1` gave a remaining binding of 100% (binding; 1 µM).
With `C[C@@H]1CN(c2ccc3ncc(-c4ccc5[nH]nc(C6CC6)c5c4)n3n2)C[C@H](C)O1` the remaining binding was 67% (binding; competition with immobilised ligand; 50 nM).
With `Cc1cnc(Nc2ccc(C(=O)N3CCC(N4CCCC4)CC3)cc2)nc1-c1cc2ccccc2s1` the remaining binding was 54% (binding; competition with immobilised ligand; 1 µM).
`C[C@H]1CCN(c2nccc(-c3cnn4ncccc34)n2)C1` gave a remaining binding of 95% (binding; 1 µM).
`CO[C@@H](C)c1c(Nc2ccc([C@H](N(C)C(=O)C3CCS(=O)(=O)CC3)C(F)(F)F)cc2)cnc2cc(Cl)nn12` has a remaining binding of 100% (cell-free assay; competition with immobilised ligand; 1 µM).
